Data set [1] deals with HT-29. Put plainly: Cytotoxicity against human HT-29 cells assessed as inhibition of cell proliferation after 3 days by SRB assay. It is filed as functional, cell-based. To be noted: HT-29, 72 h.
Data set [2] concerns the target Neuronal acetylcholine receptor; alpha4/beta2 (Homo sapiens) (UniProt P17787+P43681). Put plainly: Antagonist activity at human recombinant alpha4beta2 nAChR expressed in human HEKtsA201 cells assessed as inhibition of epibatidine-stimulated calcium accumulation at 10 uM pretreated and cotreated with epibatidine by fluorescence plate reader analysis. The data set is classed as cell-based. The essentials: (§1)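 HEKtsA201 cells stably expressing human α3β4 or α4β2 nAChR, plated 2.0–2.3×10^5/well on poly-L-ornithine 24 h before assay; loaded with Calcium 5 NW dye in HEPES-buffered Krebs, 1 h room temperature. Compound (10 μM) added at 20 s, then 1 μM epibatidine at 60 s while compound remained. Fluorescence (ex 485/em 525 nm) recorded 120 s; net response expressed as % of epibatidine control; triplicates.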

Data set [3] deals with Neuronal acetylcholine receptor; alpha3/beta4 (Homo sapiens) (UniProt P30926+P32297). The experiment in a line: Antagonist activity at human recombinant alpha3beta4 nAChR expressed in human HEKtsA201 cells assessed as inhibition of epibatidine-stimulated calcium accumulation at 10 uM pretreated and cotreated with epibatidine by fluorescence plate reader analysis. It is filed as cell-based. Summed up: as §1

Data set [4] is described as follows: Cytotoxicity against human CCD-112CoN cells assessed as inhibition of cell proliferation after 3 days by SRB assay. It is filed as cell-based. The conditions noted are these: 72 h. Summed up:
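CCD-112CoN normal human colon cells grown in MEME with 10% FBS, pyruvate, non-essential amino acids, 37 °C 5% CO2; used ~70% confluent, 7,600 cells/well. Serial dilutions added in triplicate (10% DMSO vehicle), incubated 3 days; cells TCA-fixed, stained with 0.4% sulforhodamine B, dye solubilized in 10 mM Tris, absorbance 515 nm; IC50 by non-linear regression.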

Data set [5] is described as follows: Selectivity ratio of IC50 for human CCD-112CoN cells to IC50 for human HT29 cells. It is filed as ADME, cell-based, HT-29. To be noted: CCD-112CoN cells and HT29 cells, read-out: Ratio IC50.

Calls of active or inactive are those of the source. The calls are words filed in the database; no cut-off is given here. A value given as a limit tells only on which side of the number the result lay.

In the case of `COc1ccc(CCNC(=O)/C=C/c2ccc(O)c(O)c2)cc1`, in data set [1], the IC50 was greater than 10 µM. Moreover, the inhibition in data set [2] came to 21.8%; in data set [3] it was 14%.
For `CCCC/C=C/C=C/C=C/[C@@H]1CC[C@@H](OC(C)=O)[C@H](C)N1C`, the IC50 in data set [1] is greater than 10 µM. Also, the inhibition in data set [2] was 44.1%.
As to `CCCC/C=C/C=C/C=C/[C@@H]1CC[C@@H](O)[C@H](C)N1`, the inhibition came to 59% in data set [2] and 53% in data set [3].
For `CNC1(C)C2CCC(C2)C1(C)C` (centres undefined), the inhibition in data set [2] is 91.8%; in data set [3] it was 88.3%.
In the same order, the values of `COc1cc2c3cc1Oc1cc(ccc1O)C[C@@H]1c4c(cc(OC)c(O)c4Oc4ccc(cc4)C[C@@H]3N(C)CC2)CC[N+]1(C)C` are 61% and 54%.
Consider `O=C(OCC1CCCN(CCCc2ccccc2)C1)c1ccccc1-c1ccccc1` (centres undefined), for which the inhibition in data set [2] was 39%. The inhibition result in data set [3] was “inactive”.
In the case of `O=C1c2ccccc2-c2c3c(cc4ccnc1c24)OCO3` [LIRIODENINE], the IC50 in data set [1] was greater than 10 µM. For the same molecule, the inhibition amounted to 13.3% in data set [2] and 19.3% in data set [3].
For `CCCC/C=C/C=C/C=C/[C@@H]1CC[C@@H](O)[C@H](C)N1C` [MICROGREWIAPINE A], the IC50 in data set [1] is 6.8 µM; in data set [4], 30.4 µM. Moreover, the inhibition in data set [2] is 74%; in data set [3] it was 58.2%. Besides, in data set [5], the selectivity ratio amounted to 4.
For `CCCC/C=C/C=C/C=C/[C@@H]1CC[C@@H](O)[C@H](C)[N+]1(C)[O-]` (some centres undefined) [MICROGREWIAPINE B], the half-maximal inhibitory concentration (IC50) in data set [1] was greater than 10 µM. For the same molecule, the inhibition in data set [2] was determined as 79.3%; in data set [3], 82.7%.
In the same order, the values of `CCCC/C=C/C=C/C=C/[C@@H]1CC[C@H](O)[C@H](C)[N+]1(C)[O-]` (some centres undefined) [MICROGREWIAPINE C] are greater than 10 µM, 67.3% and 82.8%.
As for `CC(=O)O[C@H]1C(=O)[C@@]2(C)[C@H]([C@H](OC(=O)c3ccccc3)[C@]3(O)C[C@H](OC(=O)[C@H](O)[C@@H](NC(=O)c4ccccc4)c4ccccc4)C(C)=C1C3(C)C)[C@]1(OC(C)=O)CO[C@@H]1C[C@@H]2O` [PACLITAXEL], the IC50 worked out at 0.001 µM in data set [1] and 23 µM in data set [4].

The record behind these values is ChEMBL document CHEMBL2331367, “Alkaloids from Microcos paniculata with cytotoxic and nicotinic receptor antagonistic activities” (J Nat Prod, 2013).
